# SR-BI DiI inh: inhibitors of SR-BI mediated HDL lipid uptake, primary screen, ldlA[mSR-BI] cells, fluorescence, single point; ldlA[mSR-BI] CHO cells, DiI-HDL uptake fluorescence, 3 h; inhibition, % at 12.5 µM; hit rate 0.96% among 320,000; Scavenger receptor class B member 1 (Mus musculus), Q61009;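 active = mean replicate inhibition of at least 70% and a set share of replicates each scoring 70 or more; inconclusive = meets just one of the two criteria; inactive = fails both criteria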;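 note: 0% = median of neutral control wells and 100% = median of positive control wells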
# Target sequence (Q61009 whole entry, looked up): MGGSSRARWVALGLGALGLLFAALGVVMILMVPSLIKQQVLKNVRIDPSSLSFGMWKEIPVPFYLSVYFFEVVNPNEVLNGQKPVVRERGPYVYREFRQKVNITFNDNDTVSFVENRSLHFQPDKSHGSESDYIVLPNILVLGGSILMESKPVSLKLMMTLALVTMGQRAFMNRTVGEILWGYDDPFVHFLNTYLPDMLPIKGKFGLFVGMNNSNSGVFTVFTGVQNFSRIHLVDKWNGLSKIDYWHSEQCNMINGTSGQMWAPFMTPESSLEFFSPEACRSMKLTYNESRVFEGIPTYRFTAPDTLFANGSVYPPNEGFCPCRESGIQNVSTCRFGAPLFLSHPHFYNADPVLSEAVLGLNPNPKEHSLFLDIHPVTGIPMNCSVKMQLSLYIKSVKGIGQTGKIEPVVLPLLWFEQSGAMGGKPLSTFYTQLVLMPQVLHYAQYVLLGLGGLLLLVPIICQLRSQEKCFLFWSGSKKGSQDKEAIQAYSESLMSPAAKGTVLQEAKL
# FN deposit inh: inhibitors of fibronectin matrix deposition, primary screen, AH1F cells, Alexa488-fibronectin fluorescence, plate reader; AH1F fibroblasts, overnight; inhibition, % at 12.6 µM; hit rate 0.086% among 350,000; AID 743247, 2014;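 active = mean inhibition across replicates of 30% or more, regardless of how many single replicates reach that level; inconclusive = mean under 30% yet at least half of replicates reach 30%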;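 note: positive control wells lacked labelled fibronectin entirely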
#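 Schedule: 1 h cell adhesion before compound, then overnight fibronectin incubation; test system: AH1F fibroblast monolayer depositing Alexa488-labelled fibronectin into matrix; quantity: 10000 AH1F cells per well; probe or stimulus: fluorescent fibronectin at 24 nM final; signal: fluorescence, ex 485 nm, em 525 nm; evaluation: percent inhibition as loss of matrix-bound fibronectin fluorescence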
# SR-BI DiI-HDL act: activators of SR-BI mediated DiI-HDL uptake, primary screen, ldlA[mSR-BI] CHO cells, DiI fluorescence; 3 h; 100 = double the neutral-control signal; activation, % at 12.5 µM; hit rate 0.096% among 320,000; AID 504775, 2011;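 active = mean replicate activation of at least 60% and every replicate at or above 60%; inconclusive = mean or all-replicate condition met, but not both; inactive = mean below 60% and not all replicates reaching 60%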;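 note: 0% = median plate neutral-control signal and 100% = twice that signal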
#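 System: CHO ldlA[mSR-BI] cells / Medium: HEPES-buffered (25 mM, pH 7.4) F12 plus 0.5% BSA / Probe or stimulus: labelled HDL, 10 µg/mL / Doses: single compound concentration, delivered by pin transfer / Schedule: 3 h, 37 °C / Measured by: DiI fluorescence, bottom read / Measure: cell-associated DiI fluorescence as measure of HDL uptake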
# CaV13 FRET inh: Primary screen for inhibitors of IQ motif and Ca2+-dependent inactivation inhibitor domain binding in CACNA1D, Förster resonance energy transfer in living cells, …; HEK cells, CFP/YFP FRET ICDI-IQ, plate reader, 10 min; percent FRET-ratio fall versus neutral wells; inhibition, % at 12.3 µM; hit rate 0.098% among 340,000; AID 743397;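 active = mean replicate inhibition of at least 30% and at least 1% of replicates passing that level; inconclusive = only one of the two criteria is met; inactive = neither criterion is met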;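 note: 0% = median of the neutral control wells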
# Efflux pump inh: inhibitors of Candida efflux pumps in yeast, primary screen, S. cerevisiae, Nile Red, multiplex; S. cerevisiae Candida pump triplex; hit rate 0.44% among 330,000; AID 485275, 2010; inhibition, % at 10 µM;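 active = plate passing quality check with inhibition over a set limit, or well fluorescence over plate mean plus 4 SD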;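 note: Nile Red retained in pooled yeast measured as flow cytometry median fluorescence; 0% = buffer negative control and 100% = Enniatin B positive control; higher means more Nile Red kept so more efflux inhibition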
# An asterisk follows results filed as active; ? = inconclusive; . = not tested or not shown; + = active, no number. Only some compounds are listed: those with a hit (about 1.2% of all), similar ones and a draw of the others.
SMILES,SR-BI DiI inh,FN deposit inh,SR-BI DiI-HDL act,CaV13 FRET inh,Efflux pump inh
CCCN1CCN(C(=O)c2ccc(CS(=O)c3ccc(Cl)cc3)o2)CC1 (configuration not stated),-26,10,26,-2,0
O=C(COC(=O)c1ccc2ccccc2c1)Nc1ncc(C(F)(F)F)cc1Cl,14,.,-14,-2,0
Cc1ccc(CSc2sc(C(=O)c3ccccc3)c(N)c2C#N)cc1,8,.,-8,-3,0
COc1cc2c(cc1NC(=O)c1cc(-c3cccnc3)nc3ccc(C)cc13)oc1ccccc12,78*,.,-78,-10,-4
NC(=O)Nc1ccc(C(=O)OCC(=O)Nc2cccc(S(=O)(=O)NC3=NCCC3)c2)cc1,76*,-6,-76,-3,0
COc1ccc(C(=O)COC(=O)c2cc([N+](=O)[O-])ccc2N2CCOCC2)c(OC)c1,?,1,-70,-8,0
Cc1ccc(C(=O)c2cc([N+](=O)[O-])ccc2N2CCCCC2)c(C)c1,75*,-22,-75,-5,0
CC(C)NC(=O)Nc1ccc2c(c1)C(=O)N([C@@H](C)CO)C[C@@H](C)[C@@H](CN(C)C(=O)c1ccncc1)OCCCC[C@H](C)O2,.,-4,.,.,.
O=[N+]([O-])c1ccc(O)c(N=Cc2sc3ccccc3c2O)c1,124*,1,-125,-5,0
O=C(Nc1nc2ccc(F)cc2s1)c1cccc(S(=O)(=O)N2CCc3ccccc32)c1,74*,-2,-74,-1,0
O=C(CSc1nc2ccccc2s1)N/N=C/c1ccc(C(=O)O)cc1,-1,35*,1,-4,0
S=C1NC(c2ccccc2)=CC(c2ccccc2)N1 (configuration not stated),82*,-9,-82,8,0
CCS(=O)(=O)c1ncc(Cl)c(C(=O)Nc2ccc(S(=O)(=O)N(C)c3ccccc3)cc2)n1,86*,67*,-86,-2,0
COc1ccccc1/C=N/NC(=O)c1ccc(-c2ccccc2)cc1,79*,7,-79,-7,0
CC(C)Oc1ccc(-c2nn(-c3ccccc3)cc2/C=c2\sc3ncnn3c2=O)cc1,.,.,.,.,0.9*
O=C(c1ccccc1)c1cccn1CC(=O)N1CCCCCC1,-16,.,16,-5,0
COc1cccc(NC(=O)N(C)C[C@@H]2OCc3cn(nn3)CCCC(=O)N([C@H](C)CO)C[C@@H]2C)c1,.,-1,.,.,.
COc1ccc(CN(C2CCCC2)S(=O)(=O)c2ccc(-n3cnnn3)cc2)cc1OC,58,31*,-58,-3,0
CC(C)(C)NC(=O)C(c1c[nH]c2ccccc12)N(C(=O)Cn1nnc(-c2ccc(Cl)cc2)n1)c1ccccc1F (configuration not stated),3,-4,-3,-2,2
C[C@H](CO)N1C[C@H](C)[C@@H](CN(C)C(=O)C2CCCCC2)Oc2ncc(C#CC3CCCCC3)cc2C1=O,.,-6,.,.,.
O=C(NCC[C@H]1CC[C@@H](NC(=O)C2CC2)[C@@H](CO)O1)c1cnccn1,.,-11,.,.,.
CCN(CC)C(=O)/C(=C/c1cn(S(=O)(=O)N(C)C)c2ccccc12)NC(=O)c1ccc(OC)cc1,88*,1,-88,2,0
O=C1C=C(c2cc(C(F)(F)F)cc(C(F)(F)F)c2)C[C@@H](c2ccc(Cl)cc2)C1,74*,5,-74,-10,1
COc1ccc(-n2ncc3c2CC(C)(C)CC3NC(=O)c2ccnn2C)cc1 (configuration not stated),21,0,-21,-5,0
COc1ccc(-c2csc(NC(=O)c3cccc(N4C(=O)CCC4=O)c3)n2)cc1OC,72*,2,-72,-15,0
SMILES,SR-BI DiI inh,FN deposit inh,SR-BI DiI-HDL act,CaV13 FRET inh,Efflux pump inh
CS(=O)(=O)c1sc(C#N)c2c1C(=O)CC(c1ccccc1)C2 (configuration not stated),16,37*,-16,-13,0
COc1ccc(Nc2ncnc3sc(-c4ccccc4)cc23)cc1OC,93*,-1,-93,-4,0
C[C@@H]1CN([C@@H](C)CO)C(=O)c2cc(NC(=O)CCCN(C)C)ccc2O[C@@H](C)CCCCO[C@@H]1CN(C)C,.,-16,.,.,.
C[C@@H]1CN(C)C(=O)Cc2cc(N(C)C)ccc2O[C@H]1CN(C)C,.,-5,.,.,.
COc1ccccc1Nc1ccc(N)cc1,84*,0,-84,1,0
O=C1N[C@H](c2ccccc2)COCc2cn(nn2)CC[C@@H](Cc2ccc(C(F)(F)F)cc2)C(=O)N[C@H](c2ccccc2)COCc2cn(nn2)CC[C@H]1Cc1ccc(C(F)(F)F)cc1,.,-2,.,.,.
O=C(C[C@H]1C[C@@H]2c3cc(NC(=O)Nc4ccc(C(F)(F)F)cc4)ccc3O[C@@H]2[C@@H](CO)O1)NCc1ccc2c(c1)OCO2,.,-23,.,.,.
COc1cc2c(cc1NC(=O)/C=C/c1ccccc1)oc1ccccc12,80*,.,-80,-8,0
O=C(C[C@H]1C=C[C@H](NS(=O)(=O)c2ccc(F)cc2)[C@H](CO)O1)N1CCC(Cc2ccccc2)CC1,.,2,.,.,.
COc1ccc(C)cc1Nc1n[n+](-c2ccccc2)c(-c2ccc(N(C)C)cc2)s1,73*,-6,-73,-5,0
Cc1noc(C)c1S(=O)(=O)Nc1ccc2c(c1)C(=O)N([C@H](C)CO)C[C@@H](C)[C@@H](CN(C)C(=O)Nc1ccc(F)cc1)O2,.,-2,.,.,.
CCOc1ccc2c(c1)-c1c(ssc1=S)C(C)(C)N2C,89*,.,-89,.,0
CCC(=O)Nc1ccc2c(c1)C(=O)N(C)[C@H]1CC[C@@H](CC(=O)N3CCc4ccccc4C3)O[C@H]1CO2,.,3,.,.,.
NC(=O)CN1CCN(CCN2C(=O)c3cccc4cccc(c34)C2=O)CC1,-1,2,1,-2,0
C[C@H](CO)N1C[C@H](C)[C@@H](CN(C)CC2CCCC2)Oc2ncc(C#Cc3ccccn3)cc2C1=O,.,-14,.,.,.
COc1cc2c(cc1NC(=O)c1cc(-c3ccncc3)nc3ccccc13)oc1ccccc12,83*,13,-83,-3,0
COc1cc2c(cc1OC)CN(c1ccc(-c3ccccc3OC)nn1)CC2,45,.,-45,.,0
CCCCNC(=O)CCn1c(=O)c2ccccc2n(CC(=O)NCCc2ccc(OC)c(OC)c2)c1=O,.,0,.,14,0
CCn1c(=NC(=O)c2cccc(N3C(=O)CCC3=O)c2)sc2c(OC)ccc(OC)c21,91*,6,-91,-6,0
CCOc1ccc(CCNC(=O)c2nnn(CC(=O)Nc3ccc(OC)c(OC)c3)c2N)cc1OCC,72*,-7,-72,-7,0
Cc1cc(NC(=O)Nc2cc(C)nn2-c2ccccc2)n(-c2ccccc2)n1,84*,.,-84,0,0
CC1=C(CC/C(C)=N/NC(N)=S)C(C)(C)CCC1,76*,.,-76,-6,0

# Screens deposited in PubChem BioAssay by several laboratories.
